The values that follow come from PubChem BioAssay.

Assay [1] in a line: hit retest on RPL19A-GFP reporter strain – cell-based, S. cerevisiae, flow cytometry, cherry picks, mother/daughter gates, confirmation (AID 2270;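 active = GFP response below 50% of the DMSO control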). The conditions noted are these: 3 h, at 10 µM, stronger effect = lower value, 100 = same GFP as DMSO wells. On the technique in general: A flow cytometer gives signals particle by particle.
A short description of assay [2]: yeast TOR pathway reporter LAP4-GFP change – cell-based, cherry picks, flow cytometry, mother/daughter gates, confirmation (AID 2271;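 active = GFP response above 150% of the DMSO control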;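 also: ratio of sample to DMSO plate mean so 100% equals DMSO level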). To be noted: S. cerevisiae LAP4-GFP strain, 3 h, at 10 µM, stronger effect = higher value, 100 means same as DMSO control. The gist of the method: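 material = Alexa 633-stained baker's yeast GFP-fusion strain | amount = 0.2 OD600 cells | schedule = 30 °C, 3 h compound incubation, rotating | signal = GFP by flow cytometry | measure = per-gate (all, mother, daughter) GFP response vs DMSO | controls = positive rapamycin (400 ng/mL), negative DMSO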

A short description of assay [3]: TOR pathway reporter MEP2-GFP, retest of hits – S. cerevisiae, flow cytometry GFP, cherry picks, confirmation (AID 2272;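 active = GFP response above 150% of the DMSO control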;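 also: ratio of well signal to plate DMSO mean so 100% equals DMSO level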). The conditions noted are these: S. cerevisiae MEP2-GFP strain, 3 h, at 10 µM, stronger effect = higher value.
The nature of assay [4]: yeast AGP1-GFP fluorescence change, single-dose – cell-based, flow cytometry, S. cerevisiae, cherry picks, confirmation (AID 2273).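 Also: median GFP channel fluorescence over the whole cell population gate.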 To be noted: S. cerevisiae AGP1-GFP strain, 3 h, at 10 µM.
Assay [5] can be described thus: TOR pathway CIT2 reporter hit retest – S. cerevisiae, GFP fusion, cherry picks, mother/daughter gates, confirmation (AID 2274). To be noted: S. cerevisiae CIT2-GFP strain, flow cytometry, 3 h, at 10 µM, stronger effect = higher value.
Where [6] appears, read: measured here: daughter cell gate.
The mark [7] stands for this setting: measured here: mother cell gate.
[8] abbreviates: measured here: daughter cell gate response.
The mark [9] stands for this setting: measured here: mother cell gate response.

Activity calls are given as the source filed them.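 The calls were made as follows, unless noted: active = GFP response above 150% of the DMSO level; inconclusive = fewer than 70 events counted for a yeast strain; inactive = the rest.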

Regarding `O=C(O)Cn1cc(/C=C/[N+](=O)[O-])c2ccccc21`, the GFP response vs DMSO in assay [1] is 97.6% (inactive); in assay [1] (setting [6]), 98.4%; in assay [1] (setting [7]) it was 97.2%; in assay [3], 100% (inactive). The GFP response relative to DMSO was 102% (inactive) in assay [2], 101% in assay [2] (setting [8]) and 100% in assay [2] (setting [9]). Besides, the GFP response, % of DMSO in assay [4] was 93.9% (inactive); in assay [5] it was 99.7% (inactive); in assay [5] (setting [6]), 99.1%; in assay [5] (setting [7]) it was 99.7%.
For the compound `N#C/C(=C\c1c(N2CCCCC2)nc2ccccn2c1=O)C(=O)NCc1ccco1`, the GFP response vs DMSO in assay [1] is 98.7% (inactive); in assay [1] (setting [6]), 98.8%; in assay [1] (setting [7]), 99.5%; in assay [3], 97.5% (inactive). Also, the figures for the GFP response relative to DMSO in assay [2], in assay [2] (setting [8]) and in assay [2] (setting [9]) were 97.7% (inactive), 97.9% and 96.5%, respectively. The GFP response, % of DMSO is 99.7% (inactive) in assay [4], 99.3% (inactive) in assay [5], 100% in assay [5] (setting [6]) and 96.8% in assay [5] (setting [7]).
Regarding `Cc1ccc(NC(=S)N(CCCN2CCOCC2)Cc2cccs2)c(C)c1`, the GFP response vs DMSO was 97.6% (inactive) in assay [1], 97.8% in assay [1] (setting [6]), 97.9% in assay [1] (setting [7]) and 99.5% (inactive) in assay [3]. Moreover, the values for the GFP response relative to DMSO in assay [2], in assay [2] (setting [8]) and in assay [2] (setting [9]) were 102% (inactive), 104% and 101%, respectively. In addition, the GFP response, % of DMSO was 96% (inactive) in assay [4], 99.3% (inactive) in assay [5], 100% in assay [5] (setting [6]) and 98% in assay [5] (setting [7]).
Regarding `O=C(O)c1ccc(SCc2cnc(Cl)s2)cc1`, the GFP response vs DMSO was 104% (inactive) in assay [1], 96.7% in assay [1] (setting [6]), 103% in assay [1] (setting [7]) and 110% (inactive) in assay [3]. Further, the GFP response relative to DMSO in assay [2] was 116% (inactive); in assay [2] (setting [8]) it was 99%; in assay [2] (setting [9]) it was 112%. Besides, the GFP response, % of DMSO in assay [4] is 114% (inactive); in assay [5] it was 108% (inactive); in assay [5] (setting [6]) it was 101%; in assay [5] (setting [7]), 104%.
For `CN1/C(=C\C(=O)c2cccc(S(=O)(=O)N3CCCCC3)c2)C(C)(C)c2ccccc21`, the GFP response vs DMSO in assay [1] was 96.8% (inactive); in assay [1] (setting [6]) it was 97.6%; in assay [1] (setting [7]) it was 97.2%; in assay [3], 100% (inactive). Further, the GFP response relative to DMSO in assay [2] is 95.4% (inactive); in assay [2] (setting [8]), 97.6%; in assay [2] (setting [9]), 94%. The GFP response, % of DMSO in assay [4] is 97.2% (inactive); in assay [5] it was 98.3% (inactive); in assay [5] (setting [6]), 99.1%; in assay [5] (setting [7]) it was 98.5%.
Turning to `CC(=O)Oc1oc(-c2ccccc2)nc1C=Nc1ccc(N(C)C)cc1`, the GFP response vs DMSO in assay [1] was 100% (inactive); in assay [1] (setting [6]) it was 100%; in assay [1] (setting [7]) it was 99.2%; in assay [3] it was 95.7% (inactive). For the same compound, the GFP response relative to DMSO was 95% (inactive) in assay [2], 91% in assay [2] (setting [8]) and 98.3% in assay [2] (setting [9]). For the same compound, the GFP response, % of DMSO in assay [4] was 97% (inactive); in assay [5], 92.6% (inactive); in assay [5] (setting [6]), 91.5%; in assay [5] (setting [7]), 92.3%.
On to `COC(CNC(=O)c1ccc2c3c(onc13)-c1ccccc1C2=O)OC`, for which the GFP response vs DMSO in assay [1] is 99.9% (inactive); in assay [1] (setting [6]) it was 103%; in assay [1] (setting [7]), 95.8%; in assay [3] it was 120% (inactive). In addition, the GFP response relative to DMSO in assay [2] is 188% (active); in assay [2] (setting [8]) it was 170%; in assay [2] (setting [9]), 189%. Further, the GFP response, % of DMSO in assay [4] was 86% (inactive); in assay [5], 91.3% (inactive); in assay [5] (setting [6]), 98.1%; in assay [5] (setting [7]), 83.7%.
Consider `COc1ccccc1-c1noc(-c2cc(OC)c(OC)c(OC)c2)n1`, for which the GFP response vs DMSO in assay [1] was 97.2% (inactive); in assay [1] (setting [6]), 96.4%; in assay [1] (setting [7]), 96.3%; in assay [3], 104% (inactive). The values for the GFP response relative to DMSO in assay [2], in assay [2] (setting [8]) and in assay [2] (setting [9]) were 103% (inactive), 105% and 105%, respectively. The GFP response, % of DMSO in assay [4] is 99.2% (inactive); in assay [5] it was 99.1% (inactive); in assay [5] (setting [6]) it was 96.5%; in assay [5] (setting [7]), 98.7%.
Regarding `CSc1ccc(/C=C/C(=O)c2ccc(NC(=O)C(C)C)cc2)cc1`, the GFP response vs DMSO in assay [1] is 98.8% (inactive); in assay [1] (setting [6]), 97.5%; in assay [1] (setting [7]) it was 99.1%; in assay [3], 100% (inactive). The GFP response relative to DMSO in assay [2] is 107% (inactive); in assay [2] (setting [8]), 103%; in assay [2] (setting [9]) it was 111%. Besides, the GFP response, % of DMSO in assay [4] is 93.5% (inactive); in assay [5], 92.6% (inactive); in assay [5] (setting [6]) it was 93.2%; in assay [5] (setting [7]), 90.2%.
Take `Cc1ccc(C)c(N2CCN(C(=O)c3ccccc3Br)CC2)c1`: the GFP response vs DMSO in assay [1] was 105% (inactive); in assay [1] (setting [6]), 102%; in assay [1] (setting [7]) it was 99.5%; in assay [3], 109% (inactive). For the same compound, the figures for the GFP response relative to DMSO in assay [2], in assay [2] (setting [8]) and in assay [2] (setting [9]) were 101% (inactive), 101% and 100%, respectively. The GFP response, % of DMSO in assay [4] was 98.8% (inactive); in assay [5], 106% (inactive); in assay [5] (setting [6]) it was 103%; in assay [5] (setting [7]), 105%.
Consider `O=C(N/N=C/c1ccc(-c2ccc(Br)cc2)o1)c1ccc2c(c1)OCO2`, for which the GFP response vs DMSO in assay [1] is 102% (inactive); in assay [1] (setting [6]), 98.6%; in assay [1] (setting [7]), 101%; in assay [3] it was 103% (inactive). In addition, the GFP response relative to DMSO is 99.5% (inactive) in assay [2], 95.9% in assay [2] (setting [8]) and 98.4% in assay [2] (setting [9]). Moreover, the GFP response, % of DMSO was 98.8% (inactive) in assay [4], 102% (inactive) in assay [5], 99.2% in assay [5] (setting [6]) and 98.1% in assay [5] (setting [7]).
Regarding `COc1ccccc1CN1C(=O)c2cccc3cccc(c23)C1=O`, the GFP response vs DMSO in assay [1] is 100% (inactive); in assay [1] (setting [6]) it was 100%; in assay [1] (setting [7]) it was 100%; in assay [3] it was 104% (inactive). Besides, the GFP response relative to DMSO was 91.9% (inactive) in assay [2], 90.7% in assay [2] (setting [8]) and 91.6% in assay [2] (setting [9]). The GFP response, % of DMSO in assay [4] was 108% (inactive); in assay [5] it was 99.3% (inactive); in assay [5] (setting [6]) it was 100%; in assay [5] (setting [7]), 98%.
`O=[N+]([O-])/C=C/c1cn(Cc2ccccc2)c2ccccc12`: the GFP response vs DMSO in assay [1] was 103% (inactive); in assay [1] (setting [6]), 98.1%; in assay [1] (setting [7]) it was 98.2%; in assay [3] it was 102% (inactive). Besides, the GFP response relative to DMSO in assay [2] is 134% (inactive); in assay [2] (setting [8]), 131%; in assay [2] (setting [9]) it was 138%. The GFP response, % of DMSO was 98.3% (inactive) in assay [4], 96.5% (inactive) in assay [5], 94.8% in assay [5] (setting [6]) and 91.2% in assay [5] (setting [7]).
For the compound `CCOc1ccc(C(=O)/C=C/c2ccc(SC)cc2)cc1`, the GFP response vs DMSO in assay [1] is 98% (inactive); in assay [1] (setting [6]), 100%; in assay [1] (setting [7]), 96.8%; in assay [3] it was 101% (inactive). Also, the GFP response relative to DMSO in assay [2] was 102% (inactive); in assay [2] (setting [8]), 99.1%; in assay [2] (setting [9]), 103%. Moreover, the GFP response, % of DMSO is 102% (inactive) in assay [4], 100% (inactive) in assay [5], 99.2% in assay [5] (setting [6]) and 80.9% in assay [5] (setting [7]).
On to `COc1ccc(N2C(=O)C(Cl)=C(Nc3c(C)n(C)n(-c4ccccc4)c3=O)C2=O)cc1`, for which the GFP response vs DMSO was 102% (inactive) in assay [1], 106% in assay [1] (setting [6]), 101% in assay [1] (setting [7]) and 99.5% (inactive) in assay [3]. Besides, the results for the GFP response relative to DMSO in assay [2], in assay [2] (setting [8]) and in assay [2] (setting [9]) were 100% (inactive), 101% and 101%, respectively. Moreover, the GFP response, % of DMSO in assay [4] was 89% (inactive); in assay [5] it was 92.1% (inactive); in assay [5] (setting [6]), 87.2%; in assay [5] (setting [7]), 87.5%.
Consider `Cc1cccn2c(N)c(-c3ccccc3)nc12`, for which the GFP response vs DMSO in assay [1] is 97.4% (inactive); in assay [1] (setting [6]) it was 97.3%; in assay [1] (setting [7]) it was 97.1%; in assay [3] it was 106% (inactive). In addition, the results for the GFP response relative to DMSO in assay [2], in assay [2] (setting [8]) and in assay [2] (setting [9]) were 95.3% (inactive), 96.5% and 90.6%, respectively. Besides, the GFP response, % of DMSO in assay [4] is 102% (inactive); in assay [5] it was 104% (inactive); in assay [5] (setting [6]) it was 102%; in assay [5] (setting [7]) it was 96.8%.
As for `COc1ccc(NC(=O)/C(C#N)=C/c2ncc([N+](=O)[O-])n2C)c(OC)c1`, the GFP response vs DMSO in assay [1] was 97.2% (inactive); in assay [1] (setting [6]), 95.1%; in assay [1] (setting [7]) it was 99.8%; in assay [3], 169% (inactive). Further, the GFP response relative to DMSO in assay [2] was 151% (active); in assay [2] (setting [8]) it was 138%; in assay [2] (setting [9]) it was 162%. Also, the GFP response, % of DMSO in assay [4] is 99.5% (inactive); in assay [5], 134% (inactive); in assay [5] (setting [6]), 132%; in assay [5] (setting [7]) it was 136%.
